Measured values from ChEMBL document CHEMBL3232915, “Discovery, optimization, and characterization of novel D2 dopamine receptor selective antagonists” (J Med Chem, 2014).
Blank lines part the entries; values can stand above or below the compound they belong to.

Experiments:
[1] = molecular target: T1, D(2) dopamine receptor (Homo sapiens, UniProt P14416); assay: Antagonist activity at D2 receptor (unknown origin) expressed in Flp-In TREx 293 cells coexpressing chimeric Gqi5 protein assessed as calcium accumulation by Fluo-8AM dye based fluorescence analysis; format: functional, cell-based
T1 sequence (P14416 whole entry): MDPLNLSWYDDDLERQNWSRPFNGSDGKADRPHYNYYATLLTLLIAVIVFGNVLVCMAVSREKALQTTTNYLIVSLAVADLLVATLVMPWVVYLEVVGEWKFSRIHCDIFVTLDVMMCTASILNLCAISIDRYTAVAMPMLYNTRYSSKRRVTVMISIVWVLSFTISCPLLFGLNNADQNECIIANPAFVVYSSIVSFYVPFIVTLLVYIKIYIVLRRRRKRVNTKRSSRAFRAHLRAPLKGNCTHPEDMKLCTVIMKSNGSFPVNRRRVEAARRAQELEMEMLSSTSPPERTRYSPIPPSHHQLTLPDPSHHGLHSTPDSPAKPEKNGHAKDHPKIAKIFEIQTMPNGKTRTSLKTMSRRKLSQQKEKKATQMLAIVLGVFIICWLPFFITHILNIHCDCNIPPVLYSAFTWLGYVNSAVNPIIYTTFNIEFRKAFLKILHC

[2] = system: Plasma; assay: Stability of the compound in human plasma assessed as compound remaining after 2 hrs; format: ADME, cell-free
[3] = system: Liver; assay: Intrinsic half-life in mouse liver microsomes; format: ADME
[4] = system: Plasma; assay: Stability of the compound in mouse plasma assessed as compound remaining after 2 hrs; format: ADME, cell-free
[5] = Aqueous kinetic solubility of the compound in PBS buffer; format: physicochemical
[6] = system: Caco-2; assay: Apparent permeability from apical to basolateral side in human Caco2 cells; format: ADME, cell-based
[7] = system: Caco-2; assay: Apparent permeability from basolateral to apical side in human Caco2 cells; format: ADME, cell-based
[8] = system: Brain; assay: Cmax in C57BL/6 mouse brain at 30 mg/kg, ip administered as single dose measured within 15 mins after drug challenge; format: ADME, organism-based; parameters: dose 30 mg/kg, route intraperitoneal; settings: in vivo, 0.25 h
Procedure, shortened: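 Male C57BL/6 mice (N = 3) got a single 30 mg/kg ip dose in 10% NMP + 20% PEG 400 + 70% of 25% HP-β-CD in water. Plasma and brain concentration–time profiles were measured.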

[9] = molecular target: T2, D(3) dopamine receptor (Homo sapiens, UniProt P35462); assay: Displacement of [3H]methylspiperone from human D3 receptor expressed in HEK293 cell membrane after 90 mins by scintillation counting analysis; format: cell membranes
T2 sequence (P35462 whole entry): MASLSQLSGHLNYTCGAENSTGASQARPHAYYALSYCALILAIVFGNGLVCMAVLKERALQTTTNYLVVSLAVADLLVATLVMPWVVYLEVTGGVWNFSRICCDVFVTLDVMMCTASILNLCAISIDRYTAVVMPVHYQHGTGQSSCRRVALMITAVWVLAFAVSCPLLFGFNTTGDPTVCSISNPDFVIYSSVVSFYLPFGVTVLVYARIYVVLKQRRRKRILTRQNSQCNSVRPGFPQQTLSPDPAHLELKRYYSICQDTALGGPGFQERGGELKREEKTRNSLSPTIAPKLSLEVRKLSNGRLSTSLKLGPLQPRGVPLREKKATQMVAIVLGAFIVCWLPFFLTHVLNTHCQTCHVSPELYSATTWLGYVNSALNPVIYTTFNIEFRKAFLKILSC

[10] = molecular target: T1, D(2) dopamine receptor; assay: Displacement of [3H]methylspiperone from human D2L receptor expressed in HEK cell membrane after 90 mins by scintillation counting analysis; format: cell membranes, HEK293
[11] = molecular target: T1, D(2) dopamine receptor; assay: Antagonist activity at ProLink-tagged D2 receptor (unknown origin) expressed in CHO cells assessed as inhibition of dopamine-stimulated beta-arrestin binding treated for 90 mins prior to dopamine challenge by PathHunter DiscoveRx assay; format: cell-based
[12] = molecular target: T2, D(3) dopamine receptor; assay: Antagonist activity at ProLink-tagged D3 receptor (unknown origin) expressed in CHO cells assessed as inhibition of dopamine-stimulated beta-arrestin binding treated for 90 mins prior to dopamine challenge by PathHunter DiscoveRx assay; format: cell-based
[13] = system: HEK293; assay: Ratio of Ki for human D3 receptor expressed in HEK293 cell membrane to Ki for human D2L receptor expressed in HEK cell membrane; format: cell-based
Procedure, shortened: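 Competition binding with [3H]methylspiperone on membranes from stable HEK cells. […] Incubation 90 min at room temperature in EBSS with sodium metabisulfite, nonspecific binding with 4 µM (+)-butaclamol, then GF/C filtration and scintillation counting. Ki from IC50 via Cheng–Prusoff.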

[14] = system: CHO; assay: Ratio of AC50 for ProLink-tagged D3 receptor (unknown origin) expressed in CHO cells to AC50 for ProLink-tagged D2 receptor (unknown origin) expressed in CHO cells by beta-arrestin assay; format: cell-based; settings: Homo sapiens

AC50 [1]: 141 nM
Compound: CCN1C(=O)c2ccccc2[S+]([O-])c2ccc(C(=O)NCc3ccc(C#N)cc3)cc21 (racemic)

AC50 [1]: 353 nM
Compound: CCN1C(=O)c2ccccc2[S+]([O-])c2ccc(C(=O)NCc3ccc(S(C)(=O)=O)cc3)cc21 (racemic)

AC50 [1]: 705 nM
Compound: CCN1C(=O)c2ccccc2Sc2ccc(C(=O)NCc3ccc(OC)cc3)cc21

AC50 [1]: 71 nM
Compound: CN1C(=O)c2ccccc2[S+]([O-])c2ccc(C(=O)NCc3ccc(Br)cc3)cc21 (racemic)

AC50 [1]: 887 nM
Compound: COc1ccc(CNC(=O)c2ccc3c(c2)NC(=O)c2ccccc2[S+]3[O-])cc1 (racemic)

Compound: CN1C(=O)c2ccccc2[S@+]([O-])c2ccc(C(=O)NCCc3cccs3)cc21
Stability [2]: 98.4%
t1/2 [3]: 24.7 min
Stability [4]: 95.2%
Kinetic_solubility [5]: 113.3 µM
Papp [6]: 18.8 ×10⁻⁶ cm/s
Papp [7]: 23.8 ×10⁻⁶ cm/s
Cmax [8]: 4.19 µmol/kg
Ki [9]: 4100 nM

AC50 [1]: 281 nM
Compound: CN1C(=O)c2ccccc2[S+]([O-])c2ccc(C(=O)NCc3cccc(Cl)c3)cc21 (racemic)

AC50 [1]: 89 nM
Compound: CCN1C(=O)c2ccccc2[S+]([O-])c2ccc(C(=O)NCc3ccc(F)cc3)cc21 (racemic)

AC50 [1]: 112 nM
Compound: CN1C(=O)c2ccccc2[S+]([O-])c2ccc(C(=O)NCCN3CCCCC3)cc21 (racemic)

Compound: CN1C(=O)c2ccccc2[S@@+]([O-])c2ccc(C(=O)NCCc3cccs3)cc21
Ki [10]: > 50000 nM
AC50 [11]: > 77000 nM
AC50 [1]: > 77000 nM
AC50 [12]: > 77000 nM
Ki [9]: > 50000 nM

AC50 [1]: 177 nM
Compound: CCN1C(=O)c2ccccc2[S+]([O-])c2ccc(C(=O)NCc3ccc(C)cc3)cc21 (racemic)

Compound: COc1ccc(CNC(=O)c2ccc3c(c2)C(=O)c2ccccc2C3=O)cc1
AC50 [1]: > 77000 nM

AC50 [1]: 223 nM
Compound: CCN1C(=O)c2ccccc2[S+]([O-])c2ccc(C(=O)NCc3ccc(SC)cc3)cc21 (racemic)

AC50 [1]: 353 nM
Compound: CCN1C(=O)c2ccccc2[S+]([O-])c2ccc(C(=O)NCCc3ccc(OC)cc3)cc21 (racemic)

AC50 [1]: 112 nM
Compound: CCN1C(=O)c2ccccc2[S+]([O-])c2ccc(C(=O)NCc3cccc(OC)c3)cc21 (racemic)

AC50 [1]: 705 nM
Compound: CCCN1C(=O)c2ccccc2[S+]([O-])c2ccc(C(=O)NCc3ccc(OC)cc3)cc21 (racemic)

Ki [10]: 310 nM
AC50 [11]: 2890 nM
AC50 [1]: 445 nM
AC50 [12]: 14500 nM
Ki [9]: 21000 nM
Compound: CN1C(=O)c2ccccc2[S@+]([O-])c2ccc(C(=O)NCc3cccnc3)cc21
Ratio Ki [13]: 70
Ratio [14]: 5

AC50 [1]: 887 nM
Compound: CCN1C(=O)c2ccccc2[S+]([O-])c2ccc(C(=O)Nc3ccccc3)cc21 (racemic)

AC50 [1]: 141 nM
Compound: CCN1C(=O)c2ccccc2[S+]([O-])c2ccc(C(=O)NCc3ccc(C(F)(F)F)cc3)cc21 (racemic)

AC50 [1]: 353 nM
Compound: CCN1C(=O)c2ccccc2[S+]([O-])c2ccc(C(=O)NCc3ccc4c(c3)OCO4)cc21 (racemic)

AC50 [1]: 560 nM
Compound: CCN1C(=O)c2ccccc2[S+]([O-])c2ccc(C(=O)NC(C)c3ccccc3)cc21 (racemic)

Ki [10]: 210 nM
AC50 [11]: 363 nM
AC50 [1]: 70 nM
AC50 [12]: 4570 nM
Ki [9]: 350 nM
Compound: CN1C(=O)c2ccccc2[S@+]([O-])c2ccc(C(=O)NCCN3CCCC3)cc21
Ratio Ki [13]: 1.7
Ratio [14]: 12.6

AC50 [1]: 141 nM
Compound: CCN1C(=O)c2ccccc2[S+]([O-])c2ccc(C(=O)Nc3ccc(OC)cc3)cc21 (racemic)

AC50 [1]: 56000 nM
Compound: CCN(Cc1ccccc1)C(=O)c1ccc2c(c1)N(CC)C(=O)c1ccccc1[S+]2[O-] (racemic)

AC50 [1]: 4460 nM
Compound: CCN1C(=O)c2ccccc2[S+]([O-])c2ccc(C(=O)NCc3ccccc3OC)cc21 (racemic)

Compound: CCN1C(=O)c2ccccc2S(=O)(=O)c2ccc(C(=O)NCc3ccc(OC)cc3)cc21
AC50 [1]: > 77000 nM

Compound: CN1C(=O)c2ccccc2[S+]([O-])c2ccc(C(=O)NCCc3cccs3)cc21 (racemic)
Ki [10]: 190 nM
AC50 [11]: 913 nM
AC50 [1]: 89 nM
AC50 [12]: 20400 nM
Ki [9]: 9200 nM

Ki [10]: 90 nM
AC50 [11]: 576 nM
AC50 [1]: 56 nM
AC50 [12]: 3240 nM
Ki [9]: 230 nM
Compound: CCN1C(=O)c2ccccc2[S@+]([O-])c2ccc(C(=O)NCc3ccc(F)cc3)cc21
Ratio Ki [13]: 2.6
Ratio [14]: 5.6

AC50 [1]: 89 nM
Compound: CN1C(=O)c2ccccc2[S+]([O-])c2ccc(C(=O)NCCN3CCCC3)cc21 (racemic)

AC50 [1]: 353 nM
Compound: COc1ccc(NC(=O)c2ccc3c(c2)N(C)C(=O)c2ccccc2[S+]3[O-])cc1 (racemic)

AC50 [1]: 705 nM
Compound: CCN1C(=O)c2ccccc2[S+]([O-])c2ccc(NC(=O)Cc3ccc(OC)cc3)cc21 (racemic)

Ki [10]: 290 nM
AC50 [11]: 2890 nM
AC50 [1]: 353 nM
AC50 [12]: 32400 nM
Ki [9]: 3400 nM
Compound: CCN1C(=O)c2ccccc2[S@+]([O-])c2ccc(C(=O)N[C@H](C)c3ccc4ccccc4c3)cc21
Ratio Ki [13]: 11.7
Ratio [14]: 11.2

AC50 [1]: 1770 nM
Compound: CCN1C(=O)c2ccccc2[S+]([O-])c2ccc(C(=O)NCc3cc(OC)c(OC)c(OC)c3)cc21 (racemic)

AC50 [11]: 2890 nM
AC50 [1]: 280 nM
AC50 [12]: 10200 nM
Compound: CN1C(=O)c2ccccc2[S@+]([O-])c2ccc(C(=O)NCc3ccc(Cl)cc3)cc21
Ratio [14]: 4.5

AC50 [1]: 112 nM
Compound: COc1ccc(CNC(=O)c2ccc3c(c2)N(C)C(=O)c2ccccc2[S+]3[O-])cc1 (racemic)

AC50 [1]: 8870 nM
Compound: COc1ccc(CNC(=O)c2ccc3c(c2)N(Cc2ccccc2)C(=O)c2ccccc2[S+]3[O-])cc1 (racemic)

Compound: CCN1C(=O)c2ccccc2[S+]([O-])c2ccc(C(=O)N(C)Cc3ccc(OC)cc3)cc21 (racemic)
AC50 [1]: > 77000 nM

AC50 [1]: 1580 nM
Compound: CN1C(=O)c2ccccc2[S+]([O-])c2ccc(C(=O)Nc3ccccc3)cc21 (racemic)

AC50 [1]: 223 nM
Compound: CCN1C(=O)c2ccccc2[S+]([O-])c2ccc(NC(=O)Cc3ccc(F)cc3)cc21 (racemic)

AC50 [1]: 11200 nM
Compound: CN1C(=O)c2ccccc2[S+]([O-])c2ccc(C(=O)NCc3ccccn3)cc21 (racemic)

AC50 [1]: 353 nM
Compound: CN1C(=O)c2ccccc2[S+]([O-])c2ccc(C(=O)NCc3ccc(F)cc3)cc21 (racemic)

AC50 [1]: 560 nM
Compound: CN(C)CCCNC(=O)c1ccc2c(c1)N(C)C(=O)c1ccccc1[S+]2[O-] (racemic)

Ki [10]: 530 nM
AC50 [11]: 1290 nM
AC50 [1]: 223 nM
AC50 [12]: 9130 nM
Ki [9]: 880 nM
Compound: CCN1C(=O)c2ccccc2[S@+]([O-])c2ccc(C(=O)N[C@H](C)c3ccc(Br)cc3)cc21
Ratio Ki [13]: 1.7
Ratio [14]: 7.1

AC50 [1]: 223 nM
Compound: CN1C(=O)c2ccccc2[S+]([O-])c2ccc(C(=O)NCc3ccccc3)cc21 (racemic)

Ki [10]: 23 nM
AC50 [11]: 257 nM
AC50 [1]: 112 nM
AC50 [12]: 1620 nM
Ki [9]: 130 nM
Compound: CCN1C(=O)c2ccccc2[S@+]([O-])c2ccc(C(=O)NCc3ccc(C#N)cc3)cc21
Ratio Ki [13]: 5.7
Ratio [14]: 6.3

AC50 [1]: 353 nM
Compound: CCN1C(=O)c2ccccc2[S+]([O-])c2ccc(C(=O)NCc3ccc(C(C)(C)C)cc3)cc21 (racemic)

Compound: CCN1C(=O)c2ccccc2[S+]([O-])c2ccc(C(=O)OCc3ccc(OC)cc3)cc21 (racemic)
AC50 [1]: > 77000 nM

Compound: COc1ccc(CNC(=O)c2cccc(N3C(=O)c4ccccc4C3=O)c2)cc1
AC50 [1]: > 77000 nM

AC50 [1]: 141 nM
Compound: CN1C(=O)c2ccccc2[S+]([O-])c2ccc(C(=O)NCc3ccc(Cl)cc3)cc21 (racemic)

Ki [10]: 240 nM
AC50 [11]: 1020 nM
AC50 [1]: 89 nM
AC50 [12]: 4570 nM
Ki [9]: 370 nM
Compound: CN1C(=O)c2ccccc2[S@+]([O-])c2ccc(C(=O)NCc3ccc(Br)cc3)cc21
Ratio Ki [13]: 1.5
Ratio [14]: 4.5

AC50 [1]: 281 nM
Compound: CN1C(=O)c2ccccc2[S+]([O-])c2ccc(C(=O)NCc3cccnc3)cc21 (racemic)

AC50 [1]: 509 nM
Compound: CCN1C(=O)c2ccccc2[S+]([O-])c2ccc(C(=O)NCc3ccc(Cl)cc3)cc21 (racemic)

AC50 [1]: 445 nM
Compound: CCN1C(=O)c2ccccc2[S+]([O-])c2ccc(C(=O)NCc3ccccc3)cc21 (racemic)
